In series [1] the target is T1, Beta-secretase 1 (Homo sapiens, UniProt P56817). Nature of the series: Inhibition of BACE1 by ECL assay.
Series [2] deals with T1, Beta-secretase 1. Briefly: Inhibition of BACE1 assessed as effect on soluble APPbeta N-terminal fragment secretion in HEK293T cells. It is filed as cell-based, HEK-293T.
Series [3] relates to LLC-PK1. Briefly: Ratio of permeability from basolateral to apical over apical to basolateral side in LLC-PK1 cells transfected with MDR1 by PGP assay. To be noted: human. In kind it is ADME, cell-based.
Series [4] can be described thus: Ratio of drug level in APP-YAC mouse brain to IC50 for BACE1 in HEK293T cells. It is filed as ADME, cell-based. Particulars: hek-293t.
Series [5] has as its system Rattus norvegicus. Nature of the series: Plasma clearance in rat at 2 mg/kg, iv. It is filed as ADME, organism-based. On the set-up: dose 2 mg/kg, route intravenous. Particulars: in vivo.
Series [6] is described as follows: Volume of distribution in rat at 2 mg/kg, iv. In kind it is ADME, organism-based. Also noted: dose 2 mg/kg, route intravenous. To be noted: in vivo, read-out: Vdss.
A short description of series [7]: Cmax in rat at 10 mg/kg, po. Particulars: in vivo. It is filed as ADME, organism-based. On the set-up: dose 10 mg/kg, route oral.
Series [8] is described as follows: Oral bioavailability in rat. Particulars: in vivo. It is filed as ADME, organism-based.
The nature of series [9]: Drug level in APP-YAC mouse brain at 20 mg/kg, iv after 30 mins. It is filed as ADME, organism-based. On the set-up: dose 20 mg/kg, route intravenous. Particulars: read-out: Drug uptake. Summed up:
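Brain penetration: brain concentration in mice measured 30 min after a 20 mg/kg i.v. dose, n of 3, reported in nM.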

Series [10] concerns Mus musculus. Briefly: Reduction of beta amyloid protein 40 level in transgenic APP-YAC mouse at 50 mg/kg, iv after 3 hrs relative to control. In kind it is functional. Also noted: scale not given: the % may be the effect or the level left. Summed up:
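APP-YAC mice (human WT APP on a yeast artificial chromosome) given i.v. bolus; brain Aβ40 measured at 0.5–4.5 h (time course, 50 mg/kg) and at 3.0 h across 6.25–50 mg/kg; reduction relative to vehicle-treated animals, Tukey-Kramer HSD statistics; γ-secretase inhibitor as positive control.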

Series [11] can be described thus: Drug level in APP-YAC mouse brain at 50 mg/kg, iv after 0.5 hrs. Particulars: read-out: Drug uptake. On the set-up: dose 50 mg/kg, route intravenous. In kind it is ADME, organism-based. Summed up:
(§1)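 Time course: transgenic mice expressing human WT APP from a yeast artificial chromosome given a 50 mg/kg i.v. bolus; brain drug concentration measured at 0.5, 1.5, 3 and 4.5 h post-dose.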

Series [12] can be described thus: Drug level in APP-YAC mouse brain at 50 mg/kg, iv after 4.5 hrs. In kind it is ADME, organism-based. Also noted: dose 50 mg/kg, route intravenous. To be noted: read-out: Drug uptake. In short, it runs like this:
as §1

Series [13] has as its system Brain. Nature of the series: Drug level in APP-YAC mouse brain at 50 mg/kg, iv. In kind it is ADME, organism-based. On the set-up: dose 50 mg/kg, route intravenous. To be noted: in vivo, read-out: Drug uptake. Summed up:
(§2)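 Dose response: APP-YAC transgenic mice given i.v. bolus doses of 6.25, 12.5, 25 or 50 mg/kg; brain drug concentration determined 3.0 h post-dose.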

Series [14] relates to Brain. Nature of the series: Drug level in APP-YAC mouse brain at 25 mg/kg, iv. To be noted: in vivo, read-out: Drug uptake. Also noted: dose 25 mg/kg, route intravenous. In kind it is ADME, organism-based. Summed up:
as §2

The nature of series [15]: Half life in rat at 2 mg/kg, iv. Particulars: in vivo.

One may read the IC50 as the concentration at which inhibition is half-maximal. One may read the clearance as a measure of how efficiently the substance is removed, as volume per time. In general, Cmax refers to the peak of the concentration-time curve. What is called bioavailability is the share of a dose that reaches the circulation, judged against a reference dose that is usually intravenous. As usually defined, the half-life is the time needed for the level to fall by half in the phase considered.

T1 sequence (P56817 whole entry, the tested form may be a part): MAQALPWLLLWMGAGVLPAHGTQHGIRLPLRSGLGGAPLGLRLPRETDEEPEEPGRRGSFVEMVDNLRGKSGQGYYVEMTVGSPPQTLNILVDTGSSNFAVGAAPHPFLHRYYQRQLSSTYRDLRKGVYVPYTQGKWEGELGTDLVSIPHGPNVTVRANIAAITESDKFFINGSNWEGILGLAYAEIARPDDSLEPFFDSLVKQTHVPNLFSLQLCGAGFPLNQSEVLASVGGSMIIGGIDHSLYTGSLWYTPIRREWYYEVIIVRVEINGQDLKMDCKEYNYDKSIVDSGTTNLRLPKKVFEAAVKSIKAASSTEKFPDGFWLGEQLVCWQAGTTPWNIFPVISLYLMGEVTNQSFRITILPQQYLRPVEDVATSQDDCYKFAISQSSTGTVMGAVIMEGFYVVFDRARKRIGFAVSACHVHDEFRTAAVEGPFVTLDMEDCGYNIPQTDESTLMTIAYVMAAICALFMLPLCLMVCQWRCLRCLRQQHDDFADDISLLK

`CC(C)S(=O)(=O)N(C)c1cc(C(=O)N[C@@H](Cc2ccccc2)[C@@H](N)CF)cc(N(C)C[C@H]2C[C@@H]2C)n1`: the IC50 in [1] was 0.018 µM; in series [2], 0.91 µM. Besides, the Ratio worked out at 4.8 in [3] and 3.4 in series [4]. The same molecule showed a clearance in series [5] of 59.1 mL/min/kg. Also, the Vd in [6] is 4.2 L/kg. Further, the highest level in [7] (Cmax) was 200 nM. The same molecule came in with a bioavailability in series [8] of 8%.
`CCCN(CC1CC1)c1cc(C(=O)N[C@H](CO)Cc2ccccc2)cc(N(C)S(=O)(=O)C(C)C)n1`: the figures for the half-maximal inhibitory concentration (IC50) in series [1] and in [2] were 0.35 µM and greater than 20 µM, respectively. Moreover, the Ratio is recorded as 3.6 in series [3] and less than 0.07 in series [4]. Besides, in [9], the concentration at 0.5 h amounted to 1400 nM.
Take `CC(C)S(=O)(=O)N(C)c1cc(C(=O)N[C@@H](Cc2ccccc2)[C@@H](N)CF)cc(NC[C@H]2C[C@@H]2C)n1`: the 50% inhibitory concentration (IC50) in series [1] is 0.002 µM; in [2], 0.049 µM. Moreover, the results for the Ratio in series [3] and in series [4] were greater than 50 and 11.4, respectively. This molecule also yielded an Activity in series [10] of 34%. Besides, the concentration at 0.5 h in series [11] is 5800 nM. The concentration at 4.5 h in series [12] was found to be 700 nM. In addition, the concentration in series [13] is 1900 nM; in series [14], 700 nM. In series [5], this molecule came in with a clearance of 45.8 mL/min/kg. In addition, in series [6], the Vd worked out at 3.9 L/kg. For the same molecule, the Cmax in [7] turned out to be 300 nM. The bioavailability in [8] was 13%. Moreover, the half-life in series [15] was 1.6 h.
For the molecule `CC1CC1CNc1cc(C(=O)N[C@@H](Cc2ccccc2)[C@@H](N)CF)cc(N(C)S(=O)(=O)C(C)C)n1` (mixture of isomers), the concentration at 0.5 h in series [9] stood at 560 nM.
Same read-out and setting: the same measure for `CC1CC1CN(C)c1cc(C(=O)N[C@@H](Cc2cc(F)cc(F)c2)[C@@H](N)CF)cc(N(C)S(=O)(=O)C(C)C)n1` (mixture of isomers): 3080 nM.
For the molecule `CC(C)S(=O)(=O)N(C)c1cc(C(=O)N[C@H](CO)Cc2cc(F)cc(F)c2)cc(NC[C@H]2C[C@@H]2C)n1`, the values for the 50% inhibitory concentration (IC50) in series [1] and in series [2] were 0.014 µM and greater than 20 µM, respectively.
Turning to `CN(c1cc(C(=O)N[C@H](CO)Cc2cc(F)cc(F)c2)cc(NCC2CC2)n1)S(C)(=O)=O`, the IC50 in series [1] is 1.1 µM.

(Values after ChEMBL document CHEMBL1145451, “Discovery of isonicotinamide derived beta-secretase inhibitors: in vivo reduction of beta-amyloid” (J Med Chem, 2007).)
